Results on 167 variants are retold here after the RNAGym collection of RNA variant scans (doi:10.1002/anie.201605470).

B1: Osa-1-4 twister ribozyme (parent)
chain: CCGCCUAACACUGCCAAUGCCGGUCCCAAGCCCGGAUAAAAGUGGAGGGGGCGG

The data set covers variants of B1. Put plainly: self-cleavage, relative activity (ratio to wild type); higher = more cleavage; co-transcriptional. The gist of the method:
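The 48 positions downstream of the cleavage site in a 54-nucleotide Oryza sativa twister ribozyme template were synthesised at 97 % wild-type base and 1 % of each other base. The template was transcribed in vitro at 37 °C for 2 h, with self-cleavage allowed during transcription. Reads with or without upstream sequence after deep sequencing marked cleavage status, and relative activity is fraction cleaved normalised to wild type.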
As for A28U C33A, the self-cleavage was found to be 0.08.
The result for A28U C33U reads 0.49.
Regarding A28U C33G, the self-cleavage is 0.05.
With A29C G47C, the self-cleavage amounted to 0.02.
Consider A29C G47U, for which the self-cleavage turned out to be 0.03.
Turning to A29C G47A, the self-cleavage was found to be 0.02.
For the variant A28U U37A, the self-cleavage was 0.68.
In the case of A28U U37G it was 0.97; in that of A28U U37C, 0.97; in that of A29C G54C, 0.04.
The result for A29C G54A reads 0.03; that for A29C G54U, 0.08.
For the variant A29C G48C, the self-cleavage was 0.02.
In the case of A29C G48U it was 0.01.
A29C G48A: the self-cleavage was 0.01.
In the case of A29G C15U it was 0.05.
In the case of A29G C15A it was 0.06.
In the case of A29G C15G, the self-cleavage is 0.08.
Turning to A28U G23C, the self-cleavage worked out at 0.05.
In the case of A28U G23A it was 0.14.
In the case of A28U G23U it was 0.07; in that of A29C G35C, 0.02; in that of A29C G35A, 0.04.
A29C G35U: the self-cleavage was determined as 0.05.
In the case of A28U A36G it was 0.99; in that of A28U A36C, 0.21; in that of A28U A36U, 0.94.
Regarding A29C A7G, the self-cleavage was 0.03.
A29C A7C: the self-cleavage was 0.03.
The result for A29C A7U reads 0.01; that for A28U G51U, 0.2.
In the case of A28U G51A it was 0.28; in that of A28U G51C, 0.08.
In the case of A29C C52A it was 0.06.
Take A29C C52G: the self-cleavage was found to be 0.05.
In the case of A29C C52U it was 0.06; in that of A29G C26G, 0.1; in that of A29G C26U, 0.08.
On to A29G C26A, for which the self-cleavage turned out to be 0.04.
The result for A28U G50U reads 0.95; that for A28U G50C, 0.81.
With A28U G50A, the self-cleavage was found to be 0.42.
The result for A28U C32A reads 0.07; that for A28U C32U, 0.1.
The result for A28U C32G reads 0.1; that for A29G C14G, 0.08; that for A29G C14A, 0.04.
The result for A29G C14U reads 0.06; that for A28U G53U, 0.15; that for A28U G53C, 0.08.
In the case of A28U G53A, the self-cleavage was 0.42.
Turning to A29C G45A, the self-cleavage was determined as 0.02.
The result for A29C G45U reads 0.01; that for A29C G45C, 0.01.
With A28U U18G, the self-cleavage was determined as 0.91.
Take A28U U18A: the self-cleavage amounted to 0.91.
In the case of A28U U18C, the self-cleavage amounted to 0.73.
With A28U A46G, the self-cleavage came out at 0.7.
The result for A28U A46C reads 0.07; that for A28U A46U, 0.08; that for A29C G23U, 0.02.
In the case of A29C G23C it was 0.02.
With A29C G23A, the self-cleavage worked out at 0.05.
The result for A28U C15U reads 0.1.
In the case of A28U C15G it was 0.14.
The result for A28U C15A reads 0.11; that for A29C A39G, 0.03.
For the variant A29C A39U, the self-cleavage is 0.03.
In the case of A29C A39C it was 0.04.
The result for A28U A7U reads 0.07.
Consider A28U U24C, for which the self-cleavage came to 0.09.
Regarding A28U U24A, the self-cleavage came out at 0.08.
On to A28U U24G, for which the self-cleavage was found to be 0.02.
Consider A28U C25U, for which the self-cleavage was determined as 0.28.
In the case of A28U C25A it was 0.07.
For the variant A28U C25G, the self-cleavage came out at 0.05.
The result for A28U G35A reads 0.73; that for A28U G35C, 0.15; that for A28U G35U, 0.71.
For A28U G42U, the self-cleavage was determined as 0.06.
Consider A28U G42C, for which the self-cleavage turned out to be 0.09.
Regarding A28U G42A, the self-cleavage is 0.16.
Consider A28U C11G, for which the self-cleavage stood at 0.12.
The result for A28U C11A reads 0.27.
The result for A28U C11U reads 0.7.
The result for A29C C9A reads 0.02; that for A29C C9U, 0.02; that for A29C C9G, 0.05.
On to A28U G22C, for which the self-cleavage was 0.06.
In the case of A28U G22U it was 0.2.
The result for A28U G22A reads 0.34; that for A29C C32U, 0.03.
As for A29C C32A, the self-cleavage amounted to 0.03.
The result for A29C C32G reads 0.03; that for A28U G48C, 0.06; that for A28U G48A, 0.06.
On to A28U G48U, for which the self-cleavage worked out at 0.06.
In the case of A28U G13C it was 0.02; in that of A28U G13A, 0.06.
Turning to A28U G13U, the self-cleavage is 0.03.
With A29C A36U, the self-cleavage is 0.04.
In the case of A29C A36C it was 0.03.
For A29C A36G, the self-cleavage stood at 0.07.
In the case of A28U A29G it was 0.08.
In the case of A28U A29U it was 0.06; in that of A28U A29C, 0.03.
In the case of A29C C26A it was 0.02.
For A29C C26U, the self-cleavage was found to be 0.03.
A29C C26G: the self-cleavage is 0.02.
Take A28U C52U: the self-cleavage stood at 0.97.
In the case of A28U C52A, the self-cleavage turned out to be 0.93.
A28U C52G: the self-cleavage was 0.96.
The result for A29C G50C reads 0.03.
For A29C G50A, the self-cleavage was found to be 0.05.
A29C G50U: the self-cleavage is 0.04.
Take A29C C25U: the self-cleavage is 0.03.
In the case of A29C C25A it was 0.04; in that of A29C C25G, 0.02; in that of A29C A41U, 0.05.
In the case of A29C A41C it was 0.05.
In the case of A29C A41G it was 0.04; in that of A28U A38C, 0.95.
As for A28U A38U, the self-cleavage was determined as 0.87.
The result for A28U A38G reads 0.92; that for A29G A46G, 0.04; that for A29G A46C, 0.03.
The result for A29G A46U reads 0.04.
In the case of A29G A7G it was 0.11; in that of A29G A7C, 0.03; in that of A29G A7U, 0.14.
As to A29C U24C, the self-cleavage stood at 0.09.
In the case of A29C U24G it was 0.02.
For the variant A29C U24A, the self-cleavage came out at 0.04.
In the case of A29G A36C, the self-cleavage came out at 0.07.
Turning to A29G A36U, the self-cleavage was determined as 0.32.
In the case of A29G A36G it was 0.47; in that of A29C G22U, 0.05; in that of A29C G22C, 0.03.
The result for A29C G22A reads 0.08; that for A29G G23A, 0.07; that for A29C G42A, 0.03.
Consider A29C G42U, for which the self-cleavage was found to be 0.01.
The result for A29C G42C reads 0.02.
As for A29G G19C, the self-cleavage was 0.06.
In the case of A29G G19A, the self-cleavage turned out to be 0.08.
For the variant A29G G19U, the self-cleavage stood at 0.07.
In the case of A29C C33G, the self-cleavage was found to be 0.01.
The result for A29C C33A reads 0.04; that for A29C C33U, 0.03.
Turning to A29C G30C, the self-cleavage was found to be 0.01.
On to A29C G30U, for which the self-cleavage is 0.02.
The result for A29C G30A reads 0.02; that for A28U G47C, 0.06.
In the case of A28U G47A it was 0.09; in that of A28U G47U, 0.1.
For A29C C11G, the self-cleavage is 0.02.
For A29C C11A, the self-cleavage is 0.04.
On to A29C C11U, for which the self-cleavage came to 0.04.
For A29G C33U, the self-cleavage was 0.07.
In the case of A29G C33G it was 0.15; in that of A29G C33A, 0.05.
The result for A29C C20U reads 0.08; that for A29C C20G, 0.02.
In the case of A29C C20A it was 0.03; in that of A28U G49C, 0.06; in that of A28U G49U, 0.09.
As to A28U G49A, the self-cleavage is 0.08.
